# core dimer inh: inhibitors of HCV core protein dimerization, primary screen, biochemical, TR-FRET, high-throughput. TR-FRET GST/Flag-core106 dimerization, 1536-well. inhibition, % at 5 µM. AID 1899, 2009. hit rate 0.33% among 300,000;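 active means inhibition above the mean of all tested compounds plus 3 SD, set per screening campaign, cut at about 45% in these data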
#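 System – GST-tagged and Flag-tagged HCV core protein residues 1-106 · Repeats – one well for each compound · Technique – TR-FRET 671 and 617 nm emission · Doses – one concentration, 5 µM, in 0.5% DMSO · Times – 4 h, 22.5 °C incubation · Also added – Eu donor and XL665 acceptor anti-tag antibodies · Measure – percent inhibition of core106 dimerization signal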
# HSF-1 act: HSF-1 activators, primary screen, NIH3T3-HGL cells, MG132 stress, luminescence, single point; NIH3T3-HGL HSF-1 luciferase reporter, 8 h; 100% = twice DMSO control signal; activation, % at 9 µM; hit rate 1.7% among 300,000; AID 504408, 2011;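 active means mean replicate activation of at least 50% with a set share of replicates each reaching 50%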;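 further: 0% = median of the neutral control wells and 100% = twice that signal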
# HSF1 inhib: HSF1 inhibitors in luciferase reporter cells, primary screen, cell-based, NIH3T3, luminescence; AID 2098, 2009; NIH3T3-HGL HSE-luciferase, MG132-induced, luminescence 8 h; active compounds read low; hit rate 0.77% among 300,000; activity change, negative = inhibition, % at 7.5 µM (by protocol);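 active means more than half of replicate wells show activity change below -50%, luminescence cut by over half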;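 further: luciferase reports HSF-1 transcriptional activity via heat shock element; 0% = median of DMSO wells and -100% = zero luminescence signal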
# PHOSPHO1 block: PubChem AID 1565 | recombinant PHOSPHO1, absorbance phosphatase assay | hit rate 1.1% among 290,000 | Phosphoethanolamine/phosphocholine phosphatase (Homo sapiens), Q8TCT1 | inhibition, % at 13.3 µM; in the data active means inhibition above about 60%
# Target sequence (Q8TCT1 whole entry, looked up): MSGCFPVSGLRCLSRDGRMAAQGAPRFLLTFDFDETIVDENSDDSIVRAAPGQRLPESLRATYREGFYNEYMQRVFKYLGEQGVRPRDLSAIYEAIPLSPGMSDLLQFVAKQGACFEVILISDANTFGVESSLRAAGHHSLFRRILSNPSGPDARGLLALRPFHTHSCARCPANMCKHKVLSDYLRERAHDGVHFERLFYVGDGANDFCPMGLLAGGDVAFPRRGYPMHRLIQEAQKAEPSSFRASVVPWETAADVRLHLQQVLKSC
# AI-2 QS mod: Vibrio harveyi AI-2 quorum sensing modulators, primary screen, JMH597 strain, luminescence/OD600 ratio. hit rate 0.4% among 300,000. activity change, % at 7.5 µM. Vibrio harveyi JMH597 AI-2 luminescence/OD600 ratio, 9 h; active compounds read low; strain lacks LuxN and CqsS sensors; 0 = neutral-control median. AID 2094, 2009; in the data active means activity change below about -75%, passing the limit was not always enough;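 further: luminescence divided by OD600 gain over 9 h not by final OD600 alone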
# ALR H2O2 inh: inhibitors of human ALR sulfhydryl oxidase, primary screen, biochemical, H2O2 detection, HRP-luminol luminescence, single point. FAD-linked sulfhydryl oxidase ALR (Homo sapiens), P55789. purified ALR, DTT oxidation. inhibition, % (no concentration beside the values). hit rate 3.8% among 290,000;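 active means mean replicate inhibition above about 79%, with every replicate also reaching it, limit read from the data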
# Target sequence (P55789 whole entry, looked up): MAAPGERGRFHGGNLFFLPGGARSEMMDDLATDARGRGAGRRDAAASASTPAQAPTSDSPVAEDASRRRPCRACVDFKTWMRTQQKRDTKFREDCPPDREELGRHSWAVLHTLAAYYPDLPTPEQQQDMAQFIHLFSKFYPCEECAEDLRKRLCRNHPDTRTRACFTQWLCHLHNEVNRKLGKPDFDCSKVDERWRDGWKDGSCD
# * hit, by the source's call; ? = inconclusive; · = no result given. A selection: hits, their analogues and other compounds. The true share with any hit is near 6.8%.
SMILES,core dimer inh,HSF-1 act,HSF1 inhib,PHOSPHO1 block,AI-2 QS mod,ALR H2O2 inh
CNC(C)Cc1ccccc1Sc1ccc(O)cc1 (stereo not drawn),-2.2,-14.9,-5.0,38.2,-4.0,99.1*
CCN(CC)P(c1n(C)cc[n+]1C)N(CC)CC,2.9,-8.9,-2.9,-51.8,6.2,9.2
O=C(COC(=O)c1ccc(O)cc1)Nc1ccc(Cl)cc1C(=O)c1ccccc1,0.1,23.0,15.0,18.2,47.3,96.1*
COC(=O)C1=C(c2ccc(Cl)c(C(F)(F)F)c2)C[C@@H]2CC[C@H]1N2C(=O)N1CCC(C)CC1,·,·,·,·,·,8.6
Oc1cc2c(cc1O)[C@H]1c3ccccc3CN[C@@H]1CC2,-15.3,11.4,13.9,15.8,13.6,99.0*
C=CCN1CCc2cccc3c2[C@H]1Cc1ccc(O)c(O)c1-3,-2.0,95.4*,86.8,2.8,11.5,99.5*
CN(C)CCc1nc2ccccc2c(=O)n1-c1ccccc1,-7.5,81.1*,32.9,10.4,24.0,-7.5
COC(=O)C1=C(c2ccc(C(C)=O)cc2)C[C@@H]2CC[C@H]1N2C(=O)NCc1ccc(C(F)(F)F)cc1,·,·,·,·,·,2.9
O=C1NC(=S)NC(=O)C1=Cc1cccn1-c1ccc(O)cc1,·,153.8*,139.2,0.6,?,·
Cc1[nH]c2ccccc2c1C1=CCNCC1,-0.9,-3.5,-4.1,16.0,19.7,93.9*
COC(=O)C1=C(c2ccc3ccccc3c2)C[C@@H]2CC[C@H]1N2C(=O)NCc1ccc(C(F)(F)F)cc1,·,·,·,·,·,-4.2
CCN(CC)CCO,·,·,·,·,·,-3.6
Cc1ccc(OCCOc2cccc(C=C3C(=O)NC(=O)NC3=O)c2)cc1,3.5,4.3,-4.9,2.5,-1.0,8.2
CC1(C)CN=C(Nc2nc3ccccc3s2)S1,-1.7,53.6*,24.7,-31.3,23.4,7.9
CN1C(=O)/C(=C/c2cccn2-c2ccc3ccccc3c2)C(=O)NC1=S,64.6*,25.5,3.0,-2.6,22.1,-13.1
O=C(c1ccc(F)c([N+](=O)[O-])c1)N1CC2CC(C1)c1cccc(=O)n1C2 (stereo not drawn),-4.8,-10.8,-5.9,29.2,13.0,2.1
COP(=O)(OC)C1(Nc2ccc(C)cc2)CCCCC1,-2.1,-4.7,5.1,9.4,7.1,98.6*
CCOc1ccc2nc(N=Nc3c(O)[nH]c(=O)[nH]c3=O)sc2c1,-5.3,20.3,1.7,12.1,17.5,9.3
COc1cccc(-c2nn(CCC#N)cc2C(=O)Nc2ccccc2Cl)c1,·,11.1,0.7,·,2.7,5.2
O=C1NC(=S)N(Cc2ccco2)C(=O)/C1=C\c1cccs1,·,·,·,76.9*,·,·
C=CCN1C(=O)NC(=O)/C(=C\c2ccc(-c3ccccc3[N+](=O)[O-])o2)C1=O,2.1,-6.3,-2.3,5.8,5.0,98.3*
O=C1NC(=O)N(Cc2ccco2)C(=O)/C1=C/c1ccc(-c2cccc([N+](=O)[O-])c2)o1,16.0,9.6,0.1,1.5,34.5,54.4
COC(=O)C1=C(c2ccc(OCc3ccccc3)cc2)C[C@@H]2CC[C@H]1N2C(=O)NC1CCN(Cc2ccccc2)CC1,·,·,·,·,·,-1.5
C[C@H](NC(=O)CCC(=O)N1C[C@H]2C[C@H](C1)c1cccc(=O)n1C2)c1ccccc1,1.4,3.0,0.2,13.1,14.3,-21.1
CCOc1cc2c(cc1OCC)-n1cccc1C(c1cc(OC)ccc1F)NC2 (stereo not drawn),-6.1,0.1,-3.1,-10.9,14.6,-8.5
CCOc1ccc2nc(N=Nc3c(O)[nH]c(=S)[nH]c3=O)sc2c1,-12.5,-5.2,-12.2,-30.8,19.4,96.3*
CCn1c(O)c(C=Nc2ccc(N3CCOCC3)c(Br)c2)c(=O)n(CC)c1=S,0.1,-72.4,-67.0*,23.4,34.9,4.4
